TCR CD3 inh: human TCR-CD3 binding inhibition; TAMRA-labeled TCR probe fluorescence, biochemical; AID 651800; 0.37% of 360,000 active; inhibition, % at 9.4 µM; in the data active = inhibition above about 19%;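 note: recombinant mutant TCR 2C K166C tagged with TAMRA read by polarization; 0% = receptor in buffer alone and 100% = receptor with positive control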
MLLE-PAM2 inh: inhibitors of microRNA-mediated deadenylation, human PABP1 MLLE binding | inhibition, % at 20 µM | GST-MLLE / FITC-PAM2 fluorescence polarization | 0.36% of 360,000 active | AID 588489; in the data active = inhibition above about 35%, passing the limit was not always enough;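 note: plate controls were DMSO wells with GST-MLLE for no effect and wells lacking GST-MLLE protein for full effect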
RBBP9 inhibitor: human RBBP9 hydrolase inhibition | inhibition, % at 7.94 µM | recombinant RBBP9, FP-Rh probe fluorescence polarization | O75884 | 0.2% of 220,000 active | AID 1515;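 active = inhibition above the campaign mean of all tested compounds plus 3 SD, cut at about 14% in these data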;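 note: plate controls were DMSO wells with RBBP9 for no effect and wells lacking RBBP9 protein for full effect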
Target sequence (O75884 whole entry, looked up): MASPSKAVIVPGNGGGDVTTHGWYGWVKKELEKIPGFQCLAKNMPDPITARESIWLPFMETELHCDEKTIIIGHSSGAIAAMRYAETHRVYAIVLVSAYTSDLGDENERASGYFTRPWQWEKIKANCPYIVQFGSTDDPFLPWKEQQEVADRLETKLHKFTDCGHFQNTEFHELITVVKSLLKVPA
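Measured by: FP readout at 525/598 nm; material: recombinant human RBBP9; also added: Serine-hydrolase probe FP-Rh, 375 nM pre-mixing; medium: Tris buffer pH 8.0, NaCl, Pluronic; replication: one well per compound; doses: one concentration, 7.94 µM nominal, 0.794% DMSO; timing: preincubation 30 min plus labeling 45 min at 25 °C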
PABP polyA inh: blocks human PABP binding to poly(A) RNA | P11940 | fluorescence polarization | 1% of 290,000 active | calls only at 35 µM;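 note: calls also rest on retests at 20 µM and on dose response follow-up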
eIF4H inh: inhibitors of RNA binding by human eIF4H. inhibition, % at 35 µM. 0.94% of 290,000 active. eIF4H fluorescence polarization binding assay. AID 2012. Q15056;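 note: calls also rest on retests at 20 µM and on dose response follow-up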
* = called active by the depositor; i = inactive; ? = inconclusive; · = not tested or not shown; + = active, no number. In the library only some 1.6% were active in any assay of this set; here they are far more common. Unless noted, the rule behind the calls is not given here.

SMILES	TCR CD3 inh	MLLE-PAM2 inh	RBBP9 inhibitor	PABP polyA inh	eIF4H inh
CCCN1CN(Cc2ccccc2)CNC1=S	0	-68	0	i	1
COc1cc(-c2cnc3c(NC=O)cc(-c4ccsc4)cn23)cc(OC)c1OC	-12	-24	·	·	·
COc1ccc(NC(=S)c2ccc3ccccc3n2)cc1	·	38*	·	i	-12
CCCC(C)NC(=O)c1c2c(nc3ccccc13)CCC2 (stereo not given)	3	-12	-3	i	25
CCCc1cc(=O)oc2c(CNc3ccc(OCC)cc3)c(O)ccc12	-3	-37	·	+	76
COc1ccc(C(CC(=O)N2CCOCC2)c2c(OC)cc(OC)c3c(-c4ccccc4)cc(=O)oc23)cc1 (stereo not given)	-3	2	·	+	93*
O=C(NNS(=O)(=O)c1ccc([N+](=O)[O-])cc1)C(=O)Nc1cccc(C(=O)O)c1	6	33	·	i	60*
Oc1ccc(N=Cc2ccc(O)c(O)c2)cc1	·	4	-3	+	106*
O=c1c2c3c(sc2nc(NCCOCCO)n1Cc1ccco1)CCCCC3	-1	12	-6	+	100*
CN1C(=O)C2(C(C#N)=C(N)N(c3cc(Cl)cc(Cl)c3)C3=C2C(=O)CCC3)c2ccccc21 (stereo not given)	-3	-7	3	i	1
CC1C2C(c3ccccc3)N(C)C(=O)N(C)C2N(C)C(=O)N1C (stereo not given)	1	21	8	+	57*
COc1cccc(CNS(=O)(=O)c2ccccc2Br)c1	2	·	·	·	·
CN(Cc1ccccc1)C(=O)C(=O)c1ccccc1	-2	·	·	·	·
CCOc1ccc(N2CC(C(=O)Nc3ccc(OC)c(S(=O)(=O)N4CCCCC4)c3)CC2=O)cc1 (stereo not given)	-6	-22	-5	+	3
COc1cc(NS(=O)(=O)c2ccc(NC(=S)NC(=O)c3sc4ccccc4c3Cl)cc2)nc(OC)n1	2	48*	-7	i	7
CCc1c(-c2cccc(OC)c2)ncn1CCc1ccccc1OC	-1	·	·	·	·
Cc1cccc(NC(=O)CSc2ccc(-c3cccs3)nn2)c1C	10	-7	1	i	-3
CC1=NNC(=O)C1CC(=O)N/N=C/C(C)=C/c1ccccc1 (stereo not given)	6	-4	-1	+	73
CN(C)CCN1C(=O)c2cccc3cc([N+](=O)[O-])cc(c23)C1=O	0	81*	·	·	·
O=C(c1coc(=O)c(Br)c1)N1CCCc2ccccc21	1	-18	0	+	67*
Cc1ccc(NC(=S)C2=C(O)c3sccc3N(C)S2(=O)=O)cc1	-7	41*	-6	i	-4
O=C(N/N=C/c1cccc(F)c1)c1cc(-c2ccco2)nc2ccccc12	13	-18	-6	+	84*
COC(=O)N1Cc2ccnnc2CC1c1ccccc1-c1ccccc1 (stereo not given)	4	·	·	·	·
Cc1cccc(C)c1NC(=O)CCCSc1nnc(-c2ccco2)o1	2	-24	-13	·	·
N#Cc1c(N)sc(=S)c2c1CCCC2	10	48*	-8	?	?
SMILES	TCR CD3 inh	MLLE-PAM2 inh	RBBP9 inhibitor	PABP polyA inh	eIF4H inh
CC(C)C[C@@H]1COc2cc(F)ccc2S(=O)(=O)N1	-8	·	·	·	·
C=CCSC1=N/C(=C\c2cc(OC)c3c(c2)OCO3)C(=O)S1	1	-15	-2	i	57*
Cc1ccc(-c2nc(CSCC(=O)N3CCN(c4ccccn4)CC3)c(C)o2)cc1	11	5	-5	i	-5
CCN(CC)CCCN1C(=O)C(=O)/C(=C(/O)c2ccc(C)cc2)C1c1ccccn1 (stereo not given)	-6	-2	-5	+	3.1*
O=c1ccn(C2CC(O)C(COC(c3ccccc3)(c3ccccc3)c3ccccc3)O2)c(=O)[nH]1 (stereo not given)	-11	·	·	·	·
Cn1c(=O)c(NC2CCCCC2)c2c3c(cccc31)C(=O)c1ccccc1-2	0	i	-2	?	?
CC(C)(C)OC(=O)NC(Cc1ccccc1)C(=O)N1CCC(C(=O)NCC(=O)Nc2ccc(F)cc2)CC1 (stereo not given)	7	38*	·	?	?
CC1CC(C)CN(S(=O)(=O)c2ccc(C(C)(C)C)cc2)C1 (stereo not given)	-7	1	11	+	5
COc1ccc(NC(=O)Cn2nnc(-c3ccccc3NC(=O)C3CC3)n2)cc1	-3	2	-12	i	-9
Cc1ccc(/C=C2\SC(=S)N(c3c(C)n(C)n(-c4ccccc4)c3=O)C2=O)cc1	-4	47*	-7	i	3
S=C(Nc1ccc2c(c1)OCO2)Nc1ccc2c(c1)OCO2	-3	23	-2	+	112*
Clc1cccc(C2Nc3cccc4cccc(c34)N2)c1	-6	9	·	+	53*
Cc1c(-c2ccc(F)cc2)nc(N)c(C#N)c1-c1cccnc1	-2	-5	-1	i	-1
CN(C(=S)NC(=O)c1ccccc1)c1c(N)n(Cc2ccccc2)c(=O)[nH]c1=O	2	40*	-6	i	-8
Cc1cc(Nc2cccc(Br)c2)cc(=O)n1-c1cccc(Br)c1	-7	·	·	·	·
Cc1ccc(/C=N/c2sc3c(c2C(N)=O)CCCC3)o1	4	-2	-7	i	74*
COc1cccc2c1C(=N)c1c(O)c3c(c(O)c1C2=O)CC(O)(C(C)=O)CC3OC1CC(N)C(O)C(C)O1 (stereo not given)	·	-60	·	·	·
S=C(NN=C1CCCCC1=NNC(=S)N1CCOCC1)N1CCOCC1	10	·	·	·	·
CCNC(=O)N1CCN(c2ccc(N3CCN(C(=O)NCC)[C@@H](C)C3)c(C)c2)[C@H](C)C1	-3	·	·	·	·
COC(=O)[C@]12C[C@H](CC(=O)NCC34CC5CC(CC(C5)C3)C4)C(=O)N(Cc3ccccc3)C1=C[C@H](C(C)C)O[C@@H]2C1CC1	5	·	·	·	·
COc1ccc(CN2C[C@H](COCc3ccccc3)Oc3cccc(F)c3S2(=O)=O)cc1	-3	·	·	·	·
COC(=O)CNC(c1ccccc1Cl)c1cc(Br)ccc1NS(=O)(=O)c1ccc(C)cc1 (stereo not given)	6	-2	-8	i	+
COC(=O)[C@]12C[C@H](CC(=O)NCc3cccc4ccccc34)C(=O)N(Cc3ccc4c(c3)OCO4)C1=C[C@H](C(C)(C)C)O[C@@H]2C	-7	·	·	·	·
Cc1ccc(-c2cc(C(=O)N/N=C/c3ccco3)n[nH]2)s1	-2	1	0	+	94*
Cc1cc(C)n(NC(=S)NC2CCCCC2)c(=O)c1C#N	0	45*	10	i	-2
